In data set [1] the test system is Plasmodium falciparum. Briefly: Antimalarial activity against synchronous ring stage of Plasmodium falciparum Dd2 assessed as parasite growth inhibition incubated for 72 hrs by Griffith assay based fluorescence analysis. To be noted: Dd2, 72 h. It counts as functional, organism-based. The procedure, abridged: (§1)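 22-point dose-response, 3 per log, final 40 µM top, 0.4% DMSO. 72 h at 37 °C under 90% N2/5% CO2/5% O2. DAPI stain, confocal imaging. IC50 from 4-parameter fit normalised to in-plate puromycin and DMSO controls.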

For data set [2], the system named is Plasmodium falciparum. Put plainly: Selectivity index, ratio of IC50 for antimalarial activity against PfATP4 inhibitor SJ557733-resistant Plasmodium falciparum Dd2 to IC50 of antimalarial activity against Plasmodium falciparum Dd2. Type of data set: functional.
Data set [3] concerns Plasmodium falciparum. Put plainly: Antiplasmodial activity against PfATP4 inhibitor SJ557733-resistant Plasmodium falciparum Dd2 assessed as reduction in parasite growth incubated for 72 hrs by Griffith assay based fluorescence analysis. It counts as functional, organism-based. To be noted: Dd2, 72 h. An outline of the steps:
as §1

The nature of data set [4]: (§2) Binding affinity to Plasmodium falciparum 3D7 AMA1 (104 to 438 residues) expressed in Escherichia coli BL21(DE3) by surface plasmon resonance assay. For orientation: Surface plasmon resonance follows binding to a sensor surface in real time, without labels.
For data set [5], the system named is Plasmodium falciparum. Put plainly: Antimalarial activity against artemisinin-resistant Plasmodium falciparum Cam3.II^C580Y expressing K13 mutant assessed as reduction in parasite growth measured after 72 hrs by Monash assay based fluorescence analysis. Type of data set: functional, organism-based. An outline of the steps:
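Asynchronous culture, 72 h compound exposure. Compounds prepared at […] (twice the top concentration) in complete RPMI (25 mM HEPES, 0.5% Albumax II, 0.37 mM hypoxanthine, sodium bicarbonate), then serially diluted. Fluorescence read after 2 h room-temperature dark incubation. Negative control 0.01% DMSO. IC50 as mean SEM, n ≥ 3 biological replicates, each in technical duplicate or triplicate.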

Data set [6] in a line: Selectivity index, ratio of IC50 for antimalarial activity against Plasmodium falciparum Dd2 to IC50 of antimalarial activity against Plasmodium falciparum 3D7. Type of data set: functional.
A short description of data set [7]: Kinetic solubility of the compound at pH 6.5 measured after 30 mins by nephelometry. The following applies: buffer, read-out: Kinetic_solubility.
The test system of data set [8] is Plasmodium falciparum. Put plainly: Antimalarial activity against Plasmodium falciparum 3D7 assessed as reduction in parasite growth measured after 72 hrs by Monash assay based fluorescence analysis. Type of data set: functional, organism-based. To be noted: 3D7, 72 h. An outline of the steps:
(§3)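 Asynchronous P. falciparum cultures were grown continuously in complete RPMI with 25 mM HEPES, 0.5% Albumax II, 0.37 mM hypoxanthine and 2.0 g/l bicarbonate. They were exposed to serially diluted compound for 72 h. Controls were DMSO (0.01%) and a reference positive control. Fluorescence was read after 2 h in the dark at room temperature. IC50 is mean SEM from technical duplicate or triplicate, at least three biological replicates.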

Data set [9] can be described thus: Selectivity index, ratio of IC50 for cytotoxicity against human HEK293 cells to antiplasmodial activity against Plasmodium falciparum 3D7. It counts as toxicity, cell-based. To be noted: read-out: Ratio IC50.
In another data set the test system is HEK293. Briefly: Cytotoxicity against human HEK293 cells assessed as reduction in cell viability at 50 uM measured after 24 hrs by MTT assay. To be noted: hek293, 24 h. (Tetrazolium dyes change colour on reduction, which living cells bring about.)
Data set [10] has as its system Plasmodium falciparum. Briefly: Antimalarial activity against synchronous ring stage of Plasmodium falciparum 3D7 assessed as parasite growth inhibition incubated for 72 hrs by Griffith assay based fluorescence analysis. To be noted: 3D7, 72 h. Type of data set: functional, organism-based. The procedure, abridged: as §1
Data set [11] in a line: Metabolic stability in human liver microsomes assessed as half-life at 1 uM measured for 60 mins in presence of NADPH regenerating system by LC-MS analysis. Type of data set: ADME, Microsome. The procedure, abridged:
(§4)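 Compound was incubated at 37 °C with liver microsomes at 0.4 mg/mL protein. The reaction was started with an NADPH-regenerating system and quenched at time points over 60 min with acetonitrile containing diazepam as internal standard. No-NADPH controls were quenched at 2, 30 and 60 min.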
A general note: Liver microsomes are a subcellular fraction often used to study metabolism.

Data set [12] is described as follows: Metabolic stability in mouse liver microsomes assessed as half-life at 1 uM measured for 60 mins in presence of NADPH regenerating system by LC-MS analysis. Type of data set: ADME, Microsome. An outline of the steps:
as §4

Data set [13] in a line: Kinetic solubility of the compound at pH 2 measured after 30 mins by nephelometry. Type of data set: physicochemical. The following applies: buffer, read-out: Kinetic_solubility. An outline of the steps: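 Compound in DMSO was spiked into 0.01 M HCl (pH ~2.0) at a final DMSO of 1%. After 30 min, nephelometry gave a solubility range.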
Data set [14] can be described thus: Metabolic stability in mouse liver microsomes assessed as intrinsic clearance at 1 uM measured per mg protein for 60 mins in presence of NADPH regenerating system by LC-MS analysis. It counts as ADME, Microsome. The following applies: read-out: CLH. The procedure, abridged:
as §4

Data set [15] can be described thus: Metabolic stability in human liver microsomes assessed as intrinsic clearance at 1 uM measured per mg protein after 60 mins in presence of NADPH regenerating system by LC-MS analysis. Type of data set: ADME, Microsome. The following applies: read-out: CLH. An outline of the steps: as §4
Data set [16] concerns Plasmodium falciparum. Put plainly: Antimalarial activity against artemisinin-sensitive Plasmodium falciparum Cam3.II^rev expressing wild type K13 assessed as reduction in parasite growth measured after 72 hrs by Monash assay based fluorescence analysis. It counts as functional, organism-based. The procedure, abridged:
as §3

Data set [17] deals with Plasmodium falciparum 3D7. The data set is described as §2.

Converted amounts (≈) assume the structure as drawn. The source made the active and inactive calls.

As to `N#Cc1cc(NC(=O)[C@H]2c3ccccc3C(=O)N(CC(F)(F)F)[C@@H]2c2cccnc2)ccc1F` [SJ-733], the values for the IC50 in the data set on Plasmodium falciparum [1] and in the data set with Plasmodium falciparum [3] were 58.7 nM and above 8000 nM, respectively. Further, the Ratio IC50 in the data set with Plasmodium falciparum [2] is above 135.

Regarding `Nc1cccc(-c2nc3ccccc3[nH]2)c1`, in data set [4], the Kd came to 500000 nM.

On to `Cc1ccc(-n2c(N)nc3ccccc32)c(O)c1`, for which the half-inhibitory concentration (IC50) in the data set with Plasmodium falciparum [5] was determined as 81 nM; in the data set with Plasmodium falciparum [8], 42 nM; in the data set on Plasmodium falciparum [10], 13.5 nM; with Plasmodium falciparum [1], 31.7 nM; in the data set on Plasmodium falciparum [16], 140 nM; with Plasmodium falciparum [3], 17.5 nM. Besides, the Ratio IC50 in data set [6] is 2.3; with Plasmodium falciparum [2], 0.5. In addition, the solubility kinetic at 0.5 h in data set [7] is 25 µg/mL (≈ 104 µM); in data set [13] it was above 100 µg/mL. The selectivity ratio in [9] was above 1000. For the same compound, the Activity result in the data set on HEK293 is listed as “Non-Toxic”. Further, the half-life at 1 µM in data set [11] was 2.7 h; in data set [12] it was 0.3 h. Further, the results for the microsomal CLint at 1 µM in data set [14] and in [15] were 97 µL/min/mg and 11 µL/min/mg, respectively.

On to `Oc1cccc(-c2nc3ccccc3[nH]2)c1`, for which, in [4], the dissociation constant (Kd) is 800000 nM.

Regarding `Nc1nc2ccccc2n1-c1ccccc1O`, the IC50 with Plasmodium falciparum [5] was found to be 264 nM; in the data set on Plasmodium falciparum [8] it was 77 nM; with Plasmodium falciparum [10], 22.2 nM; in the data set with Plasmodium falciparum [1] it was 97.3 nM; in the data set with Plasmodium falciparum [16], 350 nM; in the data set with Plasmodium falciparum [3] it was 46 nM. In addition, the Ratio IC50 in data set [6] worked out at 4.4; with Plasmodium falciparum [2], 0.5. Further, the solubility kinetic at 0.5 h in data set [7] and in [13] was above 100 µg/mL each time. For the same compound, the selectivity ratio in data set [9] is above 1000. Further, the Activity entry in the data set on HEK293 is on record as “Non-Toxic”. Moreover, the half-life at 1 µM in [11] was above 4.25 h; in [12], 1.3 h. Also, in data set [17], the outcome was inactive. The results for the microsomal CLint at 1 µM in data set [14] and in data set [15] were 22 µL/min/mg and below 7 µL/min/mg, respectively.

Turning to `Nc1cc(N)cc(-c2nc3ccccc3[nH]2)c1`, the Kd in [4] worked out at 100000 nM.

A word on the IC50: it is the point on the concentration scale where inhibition reaches its midpoint. The term Kd denotes the constant that tells how readily two partners part at equilibrium. A low value points to higher affinity. One may read the half-life as the time needed for the level to fall by half in the phase considered.
